Assay results taken from ChEMBL document CHEMBL1130410, “19-nor-10-azasteroids: a novel class of inhibitors for human steroid 5alpha-reductases 1 and 2” (J Med Chem, 1997).
Where “and” joins values, the source holds several entries; their conditions need not be identical. Equal entries are not always repeated.

Tests used:
[1] = target: T1, 3-oxo-5-alpha-steroid 4-dehydrogenase 2 (Homo sapiens, UniProt P31213); experiment: Inhibition against 5 alpha R-2 in human prostate homogenate relative to finasteride; type: tissue-based, Prostate gland
T1 sequence (P31213 whole entry): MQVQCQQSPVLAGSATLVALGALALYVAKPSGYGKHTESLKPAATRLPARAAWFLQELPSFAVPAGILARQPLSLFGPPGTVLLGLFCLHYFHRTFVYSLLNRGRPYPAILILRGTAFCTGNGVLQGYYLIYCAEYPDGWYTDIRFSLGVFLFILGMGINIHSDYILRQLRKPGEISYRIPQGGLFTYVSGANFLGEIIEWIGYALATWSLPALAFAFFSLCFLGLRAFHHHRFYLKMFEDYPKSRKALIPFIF

[2] = target: T1, 3-oxo-5-alpha-steroid 4-dehydrogenase 2; experiment: Inhibitory activity against 5-alpha Reductase-2 on human prostate homogenates from surgically derived benign hyperplastic tissue; type: tissue-based, Prostate gland
How it was run: (§1)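 Benign hyperplastic human prostate tissue, stored at -80 °C, was homogenized near 0 °C in 50 mM TRIS pH 7.4 with salts, nicotinamide and sucrose, spun at 200g, and the combined supernatants were used. Homogenate (0.1 mg protein) was incubated with 30 nM testosterone (9% [3H]) and 0.3 mM NADPH for 30 min at 37 °C, with the inhibitor added alongside the substrate. Inhibitor range was 10⁻¹⁰–10⁻⁵ M. DHT conversion was read by TLC and scintillation, in duplicate.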

[3] = target: T2, 3-oxo-5-alpha-steroid 4-dehydrogenase 1 (Homo sapiens, UniProt P18405); experiment: (§2) Inhibitory activity against human 5-alpha Reductase-1 expressed in DU-145 cells; type: cell-based
T2 sequence (P18405 whole entry): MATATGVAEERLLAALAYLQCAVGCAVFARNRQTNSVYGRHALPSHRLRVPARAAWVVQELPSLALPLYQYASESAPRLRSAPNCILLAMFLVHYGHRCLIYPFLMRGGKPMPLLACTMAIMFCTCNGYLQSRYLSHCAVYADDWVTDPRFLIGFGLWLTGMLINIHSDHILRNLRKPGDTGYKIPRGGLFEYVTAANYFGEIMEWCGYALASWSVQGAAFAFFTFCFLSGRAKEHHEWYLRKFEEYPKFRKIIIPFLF
How it was run: (§3)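 DU-145 cells (passage 60–90) were plated at 100 000 cells/well and left to adhere for 24 h. Inhibitors were prepared in ethanol, diluted in phenol-red-free MEM and tested at five doses, 10⁻⁹–10⁻⁵ M, with 5 nM [3H]androstenedione. After 6 h at 37 °C in 5% CO2, the medium was extracted with ethyl acetate and analysed by TLC and scintillation.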

[4] = target: 3-oxo-5-alpha-steroid 4-dehydrogenase 1 (Homo sapiens, UniProt P18405); experiment: as §2; type: cell-based; how it was run: as §3; remark: listed apart in the source
[5] = target: T1, 3-oxo-5-alpha-steroid 4-dehydrogenase 2; experiment: Tested against 5 alpha R-2 on human prostate homogenate from surgically derived benign hyperplastic tissue in experiment 1; type: tissue-based, Prostate gland; how it was run: as §1
[6] = target: T1, 3-oxo-5-alpha-steroid 4-dehydrogenase 2; experiment: Tested against 5 alpha R-2 on human prostate homogenate from surgically derived benign hyperplastic tissue in experiment 2; type: tissue-based, Prostate gland; how it was run: as §1
[7] = target: T1, 3-oxo-5-alpha-steroid 4-dehydrogenase 2; experiment: Tested against 5 alpha R-2 on human prostate homogenate from surgically derived benign hyperplastic tissue in experiment 3; type: tissue-based, Prostate gland; how it was run: as §1
[8] = target: T1, 3-oxo-5-alpha-steroid 4-dehydrogenase 2; experiment: Inhibition against 5 alpha R-2 in human prostate homogenate compared with finasteride in experiment 1; type: tissue-based, Prostate gland; how it was run: as §1
[9] = target: T1, 3-oxo-5-alpha-steroid 4-dehydrogenase 2; experiment: Inhibition against 5 alpha R-2 in human prostate homogenate compared with finasteride in experiment 2; type: tissue-based, Prostate gland; how it was run: as §1
[10] = target: T1, 3-oxo-5-alpha-steroid 4-dehydrogenase 2; experiment: Inhibition against 5 alpha R-2 in human prostate homogenate compared with finasteride in experiment 3; type: tissue-based, Prostate gland; how it was run: as §1
[11] = target: T1, 3-oxo-5-alpha-steroid 4-dehydrogenase 2; experiment: TInhibitory activity against 5-alpha Reductase-2 on human prostate homogenates from surgically derived benign hyperplastic tissue in experiment 2; type: tissue-based, Prostate gland; how it was run: as §1
[12] = target: T1, 3-oxo-5-alpha-steroid 4-dehydrogenase 2; experiment: Inhibitory activity against 5-alpha Reductase-2 on human prostate homogenates from surgically derived benign hyperplastic tissue in experiment 1; type: tissue-based, Prostate gland; how it was run: as §1

Row | SMILES | IC50 [1] [nM] | IC50 [2] [nM] | IC50 [3] [nM] | further results
1 | C[C@]12CC[C@H]3[C@@H](CCC4=CC(=O)CCN43)[C@@H]1CCC2=O | 3.5 | 4400 | 299 | –
2 | CC(C)(C)NC(=O)[C@H]1CC[C@H]2[C@@H]3CC[C@H]4NC(=O)C=C[C@]4(C)[C@H]3CC[C@]12C [FINASTERIDE] | – | 3 | – | IC50 [4]: 42 nM
3 | C[C@]12CC=C3C4=C(CCC3[C@@H]1CCC2=O)NCCC4=O.C[C@]12CCC3=C(CCC4=C3C(=O)CCN4)[C@@H]1CCC2=O (stereo in doubt; 27b) | 3.8 | – | – | –
4 | C[C@]12CC=C3[C@@H](CCC4=CC(=O)CCN43)C1CCC2=O.C[C@]12CCC3=C(CCC4=CC(=O)CCN43)C1CCC2=O (stereo in doubt; 4a) | 3.4 | – | – | –
5 | CC(C)(C)NC(=O)[C@H]1CC[C@H]2[C@@H]3CCC4=CC(=O)CCN4[C@H]3CC[C@]12C | 5.5 | 460 | 1130 | –
6 | C[C@]12CC=C3[C@@H](CCC4=CC(=O)CCN43)C1CCC2=O.C[C@]12CCC3=C(CCC4=CC(=O)CCN43)C1CCC2=O (stereo in doubt; 4a:4b(5:1)) | 4.1 | 4600 | 263 | –
7 | C=CC(=O)/C=C1/CCC2=C(CC[C@]3(C)C(=O)CC[C@@H]23)N1.C=CC(=O)/C=C1/CCC2C(=CC[C@]3(C)C(=O)CC[C@@H]23)N1 (some centres not stated) | 6.1 | > 100000 | – | –
8 | C[C@]12CC[C@H]3[C@@H](CC[C@H]4CC(=O)CCN43)[C@@H]1CCC2=O | 2.9 | > 100000 | > 100000 | –
9 | C[C@]12CC=C3C4=C(CCC3[C@@H]1CCC2=O)NCCC4=O.C[C@]12CCC3=C(CCC4=C3C(=O)CCN4)[C@@H]1CCC2=O (stereo in doubt; 27c) | 6.1 | > 100000 | > 100000 | –
10 | C[C@]12CC[C@H]3[C@@H](CCC4=CC(=O)CCN43)[C@@H]1CC[C@@H]2O | 2.7 | 4200 | 409 | –
11 | C[C@]12CC[C@H]3[C@@H](CCC4CC(=O)C=CN43)[C@@H]1CCC2=O (some centres not stated) | 2.4 | 46000 | – | –
12 | C[C@]12CC=C3[C@@H](CCC4=CC(=O)CCN43)C1CC[C@@H]2O.C[C@]12CCC3=C(CCC4=CC(=O)CCN43)C1CC[C@@H]2O (some centres not stated) | 3 | 2900 | – | –
13 | CC(C)(C)NC(=O)[C@H]1CC[C@H]2C3=C(CC[C@]12C)N1CCC(=O)C=C1CC3.CC(C)(C)NC(=O)[C@H]1CC[C@H]2C3CCC4=CC(=O)CCN4C3=CC[C@]12C (some centres not stated) | – | – | 127 | IC50 [5]: 10.2 nM; IC50 [6]: 7.3 nM; IC50 [7]: 150 nM; IC50 [8]: 2.2 nM and 3.4 nM; IC50 [9]: 5.7 nM and 3.1 nM; IC50 [10]: 4.3 nM; IC50 [11]: 122 nM; IC50 [12]: 37 nM
